In BindingDB's records for doi:10.1021/jm960868t (Organix, 1997):

Biological target: Sodium-dependent dopamine transporter (Macaca fascicularis, UniProt Q9GJT6)
Experiment: Inhibition of [3H]WIN-35428 binding to dopamine transporter using of Cynomolgus monkey caudate-putamen
In short: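 Caudate-putamen membranes (washed in 50 mM Tris-HCl pH 7.4, 3800g spins) incubated at 4 mg original wet tissue/mL with 0.3 nM [3H]WIN35,428 and 7–14 competitor concentrations in 50 mM Tris-HCl/100 mM NaCl pH 7.4, 2 h at 0–4 °C. Filtered on BSA-soaked GF/B filters, scintillation counting. Nonspecific binding defined with 30 μM (–)-cocaine. IC50 computed by EBDA; independent experiments in triplicate.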

Sequence of Sodium-dependent dopamine transporter (Q9GJT6 whole entry): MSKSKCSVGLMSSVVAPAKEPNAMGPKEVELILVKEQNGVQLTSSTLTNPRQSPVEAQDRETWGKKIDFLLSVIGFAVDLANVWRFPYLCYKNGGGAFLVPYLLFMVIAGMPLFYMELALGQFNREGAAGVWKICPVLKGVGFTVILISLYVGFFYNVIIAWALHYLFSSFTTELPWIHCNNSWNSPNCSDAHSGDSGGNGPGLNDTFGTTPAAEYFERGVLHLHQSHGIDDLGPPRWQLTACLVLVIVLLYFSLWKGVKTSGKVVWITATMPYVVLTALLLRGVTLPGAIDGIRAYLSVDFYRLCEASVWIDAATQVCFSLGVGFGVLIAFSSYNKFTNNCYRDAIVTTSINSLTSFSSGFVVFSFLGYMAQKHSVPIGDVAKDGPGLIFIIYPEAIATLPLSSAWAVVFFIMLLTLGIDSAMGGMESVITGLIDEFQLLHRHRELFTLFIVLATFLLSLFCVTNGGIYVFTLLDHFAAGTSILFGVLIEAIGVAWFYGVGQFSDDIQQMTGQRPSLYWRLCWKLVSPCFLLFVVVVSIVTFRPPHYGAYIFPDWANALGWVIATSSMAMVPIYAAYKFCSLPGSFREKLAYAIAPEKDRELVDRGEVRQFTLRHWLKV

Row | Compound | IC50 [µM]
1 | COC(=O)[C@@H]1C2CCC(C[C@@H]1OC(c1ccc(F)cc1)c1ccc(F)cc1)N2CCCN1CC[S][Re]2(=[O])[S]CC[N]2C(=O)C1 (some centres not stated) | 0.343
2 | COC(=O)C1C(c2ccc(Cl)c(Cl)c2)CC2CCC1N2CCC[N+]12CC[S][Re]13(=[O])[S]CC[N]3C(=O)C2 (stereo not drawn) [[N-[2-[(3'-N'-Propyl-3''beta-(3,4-dichlorophenyl)tropane-2''beta-carboxylic acid methyl ester)(2-mercaptoethyl)amino]acetyl]-2-aminoethanethiolato]rhenium(V) oxide] | 0.0372
